Reference: PMC10828771 (Haematologica, 2023)
Residues, ends and D or L forms follow the SMILES beside them. *: point of attachment. Cbz = O=C(OCc1ccccc1)*; CH2F = FC*

Test system: OPM-2 cells
Assay: Apoptosis and necroptosis inhibition assays
Type: cell-based, human
Summary of the method: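 OPM-2 cells at 250,000 cells/mL pre-incubated 1 h at 37°C in medium containing pan-caspase inhibitor Z-VAD-FMK, necroptosis inhibitor necrostatin-1s, or DMSO. Washed (PBS for Z-VAD-FMK arm), then cultured 72 h with test compound or DMSO. Viability by Zombie-aqua staining and flow cytometry. Z-VAD-FMK arm: mean ± SD of 3 independent experiments.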

SMILES	effect of pretreatment on OSU-13-mediated cell death (100 μM necrostatin-1s 1 h, then 1 μM OSU-13 72 h)	decrease of OSU-13-mediated cell death by pretreatment (100 mM Z-VAD-FMK 1 h, then 1 mM OSU-13 72 h) [%]
CN1C(=O)NC(Cc2c[nH]c3c(Cl)cccc23)C1=O (centres unmarked) [Necrostatin-1s]	no measurable effect	–
COC(=O)C[C@H](NC(=O)[C@H](C)NC(=O)[C@@H](NC(=O)OCc1ccccc1)C(C)C)C(=O)CF [Z-VAD-FMK] (Cbz-Val-Ala-Asp(OMe)-CH2F)	–	20±6.7
